Measured values pooled from the literature.
Organism: Staphylococcus aureus
Read-out: microbial growth

`O=C(O)CN1C(=O)/C(=C/c2ccc(-c3ccc(N(c4ccccc4)c4ccccc4)cc3)c3ccccc23)NC1=S` gave an MIC of > 1000 µg/mL (broth dilution; ATCC43300).
With `CC1(C)S[C@@H]2[C@H](NC(=O)COc3ccccc3)C(=O)N2[C@H]1C(=O)O` the MIC was > 128 µg/mL (broth dilution; MRSA; 18 h, clinical isolate).
`O=C1NC(=S)N/C1=C\c1ccc(-c2ccc(N(c3ccccc3)c3ccccc3)cc2)c2ccccc12` gave an MIC of > 1000 µg/mL (broth dilution; ATCC25923).
`CC(C)/N=C(\N)c1ccc(NC(=O)c2ccc(C(=O)Nc3ccc(/C(N)=N/C(C)C)cc3)cc2)cc1` has an MIC of 4 µg/mL.
`CSc1ccc(-c2nc3ccc(C)cc3[nH]2)cc1` gave an MIC of 16 µg/mL (broth dilution; ATCC29213 MSSA).
`O=C(CCCCCCCCCC[P+](c1ccccc1)(c1ccccc1)c1ccccc1)Nc1cc(O)c(O)c(O)c1.[Br-]` has an MIC of 2 µg/mL (broth dilution; ATCC43300 MRSA; 18 h).
`Clc1ccc(Cn2c(-c3ccc(Cl)cc3)nc3ccccc32)cc1` gave an MIC of 8 µg/mL (broth dilution; ATCC29213 MSSA).
`COc1cccc(OC)c1C(=O)N[C@@H]1C(=O)N2[C@@H]1SC(C)(C)[C@@H]2C(=O)O` gave an MIC of 6.25 µM (147; clinical isolate).
The MIC of `CC(C)Oc1c(NC(=O)c2ccc(NC(=O)[C@H](CC(N)=O)NC(=O)c3ccc(NC(=O)c4cccc([N+](=O)[O-])c4)cc3)cc2)ccc(C(=O)Nc2ccc(C(=O)O)cc2)c1O` is reported as > 64 µg/mL (ATCC29213).
The MIC of `O=C(NC1CCNCC1)c1n[nH]cc1NC(=O)c1c(Cl)cccc1Cl` is reported as > 30 µM (NCTC8325).
`Cc1ccc2nc(-c3ccco3)n(Cc3ccccc3)c2c1` has an MIC of 128 µg/mL (broth dilution; ATCC29213 MSSA).
The MIC of `COc1cc2ncnc(Nc3ccc(F)c(Cl)c3)c2cc1NC(=O)/C=C/CN1CCCCC1` is reported as > 30 µM (NCTC8325).
With `CC(C)Oc1c(NC(=O)c2ccc(NC(=O)[C@H](CC(N)=O)NC(=O)c3ccc(NC(=O)c4ccccc4[N+](=O)[O-])cc3)cc2)ccc(C(=O)Nc2ccc(C(=O)O)cc2)c1O` the MIC was > 64 µg/mL (ATCC29213).
For `Cc1ccc(NC(=O)Nc2ccc3c(c2)OC(F)(F)O3)cc1`, the MIC was > 100 µM (NCTC8325).
With `COc1c(C)c(O)c(C)c(O)c1C(=O)/C=C/c1ccccc1` the MIC was 2500 µg/mL (broth dilution; ATCC25923).
With `O=C(O)c1ccc(Nc2ncc3c(n2)-c2ccc(Cl)cc2C(c2c(F)cccc2F)=NC3)cc1` the MIC was > 30 µM (NCTC8325).
`CC(=O)NC[C@H]1CN(c2ccc(N3CCOCC3)c(F)c2)C(=O)O1` gave an MIC of 2 µg/mL (broth dilution; MRSA NRS123 USA400; drug-resistant strain).
With `CCN1CCN(Cc2ccc(-c3cc4c(N[C@H](C)c5ccccc5)ncnc4[nH]3)cc2)CC1` the MIC was > 30 µM (NCTC8325).
For `C/C=C(\C)c1cc(O)c(C)c(OC(=O)c2c(C)cc(O)c(Cl)c2O)c1`, the MIC was 16 µg/mL (broth dilution; 16339).
`CSc1ccc(/C=C/c2cc(/C=C3\Sc4ccccc4N3CCCN3CCCC3)c3ccccc3[n+]2C)cc1.[I-]` has an MIC of 32 µg/mL (broth dilution; ATCCBAA44).
`COc1cc2/c(=N/c3ccc(Br)cc3F)nc[nH]c2cc1OCC1CCN(C)CC1` has an MIC of > 30 µM (NCTC8325).
